Reference: ChEMBL document CHEMBL1129079, “Synthesis and antiviral evaluation of certain disubstituted benzimidazole ribonucleosides” (J Med Chem, 1996)

Columns and labels:
Human alphaherpesvirus 1 = experiment: Antiviral activity against herpes simplex virus type 1 (HSV-1) was performed by HSV-1 ELISA assays.; format: functional, organism-based
Method in brief: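 HSV-1 strain KOS (used in most experiments); ELISA read-out, quadruplicate wells; IC50 from linear regression of percent inhibition against log drug concentration.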

KB [1] = experiment: Inhibitory activity against growth of human epidermoid oral carcinoma KB cell line; format: functional, cell-based
Method in brief: (§1)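 KB cells grown in MEM with Hank's salts plus 10% calf serum; logarithmically growing cells, staining-based growth read-out, quadruplicate assays; IC50 from linear regression of percent inhibition vs log drug concentration.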

Human betaherpesvirus 5 [2] = experiment: Antiviral activity against human cytomegalovirus (HCMV) in plaque reduction assay; format: functional, organism-based
Method in brief: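 HCMV Towne strain (plaque-purified P0) on HFF monolayers; inoculum ~100 PFU in 0.2 mL; compounds dissolved in overlay medium; plaques counted after staining; IC50 from linear regression of percent inhibition vs log concentration; averages of duplicate or triplicate experiments.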

HFF = experiment: Cytotoxicity produced in human foreskin fibroblasts (HFF) cells was estimated by visual scoring of cells unaffected by virus infection in the plaque-reduction assay.; format: ADME, cell-based
Method in brief: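 Uninfected HFF cells in the HCMV plaque-reduction plates, examined at 30-fold magnification; drug-induced cytopathology scored 0–4 on the day of staining for plaque counting.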

Human betaherpesvirus 5 [3] = experiment: Antiviral activity against human cytomegalo virus (HCMV) in yield reduction assay; format: functional
Human betaherpesvirus 5 [4] = experiment: Antiviral activity against human cytomegalovirus (HCMV) in yield reduction assay; format: functional
KB [5] = experiment: Inhibitory activity against growth of KB cell.; format: functional, cell-based; conditions: Homo sapiens; method in brief: as §1

Row | Structure (SMILES) | IC50 (Human alphaherpesvirus 1) [µM] | IC50 (KB [1]) [µM] | IC50 (Human betaherpesvirus 5 [2]) [µM] | IC50 (HFF) [µM] | IC90 (Human betaherpesvirus 5 [3]) [µM] | IC90 (Human betaherpesvirus 5 [4]) [µM] | IC50 (KB [5]) [µM]
1 | OC[C@H]1O[C@@H](n2c(=S)[nH]c3ccc(Cl)cc32)[C@H](O)[C@@H]1O | > 100 | > 100 | > 100 | > 100 | – | – | –
2 | O=[N+]([O-])c1ccc2[nH]c(Cl)nc2c1 | 21 | – | 6 | 20 | – | – | –
3 | OC[C@H]1O[C@@H](n2c(Cl)nc3cc(Cl)c(Cl)cc32)[C@H](O)[C@@H]1O | – | – | 2.8 | – | 1.3 | – | –
4 | Nc1ccc2nc(Cl)n(C3O[C@H](CO)[C@@H](O)[C@H]3O)c2c1 (stereo partly specified) | > 100 | – | > 100 | > 300 | – | – | –
5 | CSc1nc2ccc(Cl)cc2n1C1O[C@H](CO)[C@@H](O)[C@H]1O (stereo partly specified) | < 100 | – | > 100 | > 100 | – | – | –
6 | OC[C@H]1OC(n2c(Cl)nc3ccc(Cl)cc32)[C@H](O)[C@@H]1O (stereo partly specified) | > 100 | – | 58 | > 100 | – | 52 | –
7 | OC[C@H]1OC(n2c(Cl)nc3cc(Cl)ccc32)[C@H](O)[C@@H]1O (stereo partly specified) | > 100 | – | 150 | > 100 | – | 100 | –
8 | Nc1ccc2c(c1)nc(Cl)n2C1O[C@H](CO)[C@@H](O)[C@H]1O (stereo partly specified) | – | – | > 300 | > 300 | – | – | –
9 | OC[C@H]1OC(n2c(SCc3ccccc3)nc3ccc(Cl)cc32)[C@H](O)[C@@H]1O (stereo partly specified) | > 100 | – | > 100 | > 100 | – | – | –
10 | COc1nc2ccc(Cl)cc2n1C1O[C@H](CO)[C@@H](O)[C@H]1O (stereo partly specified) | > 100 | > 100 | > 100 | > 100 | – | – | –
11 | OC[C@H]1O[C@@H](n2cnc3cc(Cl)c(Cl)cc32)[C@H](O)[C@@H]1O [DICHLORORIBOBENZIMIDAZOLE] | – | – | – | – | – | 19 | –
12 | Nc1nc2c(ncn2COC(CO)CO)c(=O)[nH]1 [GANCICLOVIR] | – | – | – | > 100 | 1.6 | – | > 100
